# Source: PubChem
# CAL PDZ FP-1 – CAL PDZ (human) peptide binding inhibition; Q9HD26; purified CAL PDZ, TMR-peptide fluorescence polarization, 1 h; inhibition, % at 24.9 µM; 0.92% of 300,000 active; AID 602252;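 active = mean inhibition of at least 30% with at least half of replicates also reaching 30%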;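 also: 0% = DMSO neutral control and 100% = excess unlabeled competitor peptide PRC23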
# ARNT TACC3 PPI – disruptors of human ARNT/TACC3 interaction; Q9Y6A5; AlphaScreen His-ARNT PAS-B/GST-TACC3 binding, luminescence; TACC3 fragment carries E629A point mutation; inhibition, % at 9.99 µM; 0.66% of 390,000 active; AID 623870;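 active = mean inhibition of replicates at least 50% and at least half of replicates each reaching 50%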;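 also: 0% = complete ARNT plus TACC3 wells and 100% = ARNT alone without TACC3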
# Rce1 inhib – yeast Ras-converting enzyme inhibition. Q03530. yeast membranes, quenched prenylated peptide cleavage fluorescence. calls only. 0.27% of 290,000 active. AID 2563;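 active = fall in fluorescence gain of 50% or more versus controls, with final raw signal at or below 3038400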;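 also: plate controls were neutral control wells for no effect and wells lacking membranes for full effect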
# Target sequence (Q03530 whole entry, looked up): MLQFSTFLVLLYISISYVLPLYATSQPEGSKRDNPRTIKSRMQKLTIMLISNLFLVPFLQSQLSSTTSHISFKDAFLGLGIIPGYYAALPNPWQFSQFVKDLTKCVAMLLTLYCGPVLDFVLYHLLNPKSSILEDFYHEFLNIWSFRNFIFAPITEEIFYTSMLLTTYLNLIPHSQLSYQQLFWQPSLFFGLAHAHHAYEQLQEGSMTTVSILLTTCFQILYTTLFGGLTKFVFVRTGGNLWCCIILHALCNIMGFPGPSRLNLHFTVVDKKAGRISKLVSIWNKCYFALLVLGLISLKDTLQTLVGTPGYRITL
# CAL PDZ FP-2 – human CAL PDZ-peptide interaction inhibition; Q9HD26; purified CAL PDZ, TMR-peptide fluorescence polarization, 1 h; inhibition, % at 20 µM; 0.02% of 330,000 active;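 active = highest replicate inhibition of at least 40%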;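 also: plate controls were DMSO neutral control wells for no effect and unlabeled competitor peptide control wells for full effect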
#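 Test system: tagged CAL PDZ domain / Buffer or medium: sodium phosphate/NaCl buffer pH 7.4 with TCEP, IgG, Thesit / Reagent: TMR-labelled reporter peptide T*-PRC34 bound in PDZ groove / Compound dosing: single point, 20 µM / Schedule: 1 h incubation at room temperature before polarization reading / Technique: fluorescence polarization (mP) / Benchmarks: unlabelled peptide, DMSO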
# AI-2 QS mod – modulates the Vibrio harveyi AI-2 quorum sensing system | activity change, % at 7.5 µM | Vibrio harveyi JMH597 AI-2 luminescence/OD600 ratio, 9 h; active compounds read low; strain lacks LuxN and CqsS sensors; 0 = neutral-control median | 0.4% of 300,000 active; in the data active = activity change below about -75%, passing the limit was not always enough;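 also: luminescence divided by OD600 gain over 9 h not by final OD600 alone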
# * marks the source's active call; other numbers are inactive results; i = inactive; ? = inconclusive; . = no result given; + = active, no number. The list is not random: actives were taken first. Their share in the collection is about 1.7%.
SMILES,CAL PDZ FP-1,ARNT TACC3 PPI,Rce1 inhib,CAL PDZ FP-2,AI-2 QS mod
CC(NC(=O)C12CC3CC(C1)CC(n1cncn1)(C3)C2)C12CC3CC(CC(C3)C1)C2 (centres undefined),56.9*,-3.0,i,-0.4,22.6
CCOC(=O)c1c(-c2ccccc2)oc2ccc(O)c(CN3CCN(C)CC3)c12,-1.1,3.6,i,-1.4,15.2
COc1cc(Br)c(C(=O)c2nccc3cc(OC)c(OC)cc23)cc1OC,-2.5,10.2,i,71.1*,27.5
CN(CC1CCCO1)S(=O)(=O)c1ccc(C(=O)Nc2ccccc2F)cc1 (centres undefined),-2.1,21.1,i,-1.7,37.9
COCC(C)n1c(C)cc(C(=O)COC(=O)c2nn(C)c(=O)c3ccccc23)c1C (centres undefined),0.0,.,.,-1.5,.
CC1(C)CC(CC(=O)O)CC(C)(C)N1,5.4,-1.8,i,-0.4,6.8
COc1cc(N)c(C(=O)c2nccc3cc(OC)c(OC)cc23)cc1OC,5.4,6.3,i,0.6,12.1
CO[C@H](CN(C)Cc1nccs1)[C@@H](C)CN([C@H](C)CO)S(=O)(=O)c1ccc(F)cc1,.,-3.9,.,.,.
CCOc1ccc(NS(=O)(=O)c2ccc(NC(=O)c3ccccc3C(=O)O)cc2)cc1,75.8*,3.7,.,-0.4,-57.5
COc1cc2[nH]c3c(=O)n(CCN4CCOCC4)cnc3c2cc1OC,-3.4,1.7,+,-0.9,19.7
CCN(CC)S(=O)(=O)c1ccc(NC(=S)NC(=O)C2CCC2)cc1,54.4*,-3.3,i,-0.6,11.3
CCOC(=O)CCSc1nnc(-c2cccnc2)n1-c1ccccc1OC,67.2*,1.4,i,0.6,11.2
O=[N+]([O-])c1cccc(-c2c[n+]3c(n2-c2ccccc2)SCC3)c1,48.1*,-3.3,i,-1.3,20.1
CCN(CC)C(=O)[C@H]1CC(CC(=O)NCc2ccc(OC)c(OC)c2)C(=O)N2CCc3c([nH]c4ccccc34)[C@]12C (some centres undefined),-3.8,0.9,.,0.1,.
CCN(CC)CCNC(=O)c1cc2cc3ccc(OC)cc3nc2o1,1.7,-1.6,?,-0.6,11.3
Cc1ccc(C(=O)NCCCNCCCN(C)C)cn1,-1.3,-11.0,i,1.3,4.1
C=CCc1c(C)nc(C)nc1N/N=C/c1ccc([N+](=O)[O-])cc1,7.7,3.0,i,.,3.0
Cc1ccc(CNS(=O)(=O)c2c(C(=O)N3CCCCCC3)c(C)n(C)c2C)cc1,75.6*,1.7,i,-1.2,13.3
Cc1cc(C(=O)N/N=C/c2cc(Cl)cc([N+](=O)[O-])c2O)c2ccccc2n1,0.3,75.8*,i,-1.0,10.4
O=C(COc1ccccc1)Nc1ccc(S(=O)(=O)N2CCCC2)cc1,.,-1.4,i,-1.3,-94.9*
COc1ccc(-c2nc3ccccc3o2)cc1OC,-4.3,-4.5,.,43.6*,.
CCNC(=S)NNC(=O)c1cccn(Cc2ccc(Cl)cc2)c1=O,-5.3,44.2*,i,9.1,11.6
N#CC1(NC(=O)COC(=O)c2cc(=O)[nH]c3ccccc23)CCCCC1,32.3*,-19.5,i,-1.7,-0.5
COc1ccc(OC)c(NC(=O)CN2c3cccc4cccc(c34)S2(=O)=O)c1,-5.0,1.6,.,-1.3,.
Cc1ccc(NC(=O)C2CC(=O)N(CCc3ccccc3)C2)cc1Cl (centres undefined),80.1*,-2.8,.,-2.7,.
SMILES,CAL PDZ FP-1,ARNT TACC3 PPI,Rce1 inhib,CAL PDZ FP-2,AI-2 QS mod
Cc1ccc(OCC(O)Cn2c(=N)n(CCN3CCCCC3)c3ccccc32)cc1 (centres undefined),-1.5,4.1,i,-1.2,1.5
CCN(Cc1ccc(N(C)C)cc1)C(C)C(=O)Nc1ccc(S(=O)(=O)N2CCCC2)cc1 (centres undefined),59.7*,.,.,-0.5,.
O=C(Nc1ccccc1C(=O)Nc1ccncc1)c1ccccc1,43.3*,-4.6,i,-1.9,6.7
O=C(c1cccc(F)c1)N1CCCCN2[C@H](CO)[C@H](c3ccc(-c4ccc(F)cc4)cc3)[C@@H]2C1,.,3.5,.,.,.
O=C(C[n+]1ccc(Cc2ccccc2)cc1)Nc1ccc([N+](=O)[O-])cc1Cl,0.7,-1.6,i,-3.7,22.3
COCC(=O)N1CCC(Oc2ccc(C(=O)NCCCn3cccn3)cc2)CC1,57.9*,-0.1,i,0.1,6.6
Cc1sc2ncnc(OCC(=O)N3CCN(S(=O)(=O)c4ccc(Cl)cc4)CC3)c2c1C,-2.5,-9.4,i,-2.0,20.6
C/C(=N\Nc1nnc(C)c(=O)[nH]1)C(=O)O,0.3,65.7*,i,0.8,34.3
